Key:
[1] = tested on: Hemozoin; assay: Inhibition of beta-hematin formation assessed as reduction in hemozoin formation incubated for 20 hrs by NP40 detergent-mediated assay
Procedure, shortened: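 In vitro β-hematin formation assay buffered at acidic pH 4.8 to mimic the parasite digestive vacuole. IC50 is the mean of experiments run in technical triplicate.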

[2] = tested on: HeLa; assay: Cytotoxicity against human HeLa cells assessed as reduction in cell viability at 20 uM incubated for 48 hrs by FACS analysis; type: cell-based
[3] = tested on: Plasmodium falciparum; assay: Antimalarial activity against Plasmodium falciparum 3D7 infected in human Erythrocyte assessed as plasmodial growth at 20 uM incubated for 48 hrs by FACS analysis relative to control; type: functional
[4] = tested on: Plasmodium falciparum; assay: Antimalarial activity against Plasmodium falciparum 3D7 infected in human Erythrocyte assessed as reduction in plasmodial growth incubated for 48 hrs by FACS analysis; type: functional, organism-based; details: 3D7, Erythrocyte
Procedure, shortened: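 Dose-response IC50 against P. falciparum 3D7. Only compounds that reduced parasite viability below 10% in a 20 μM, 48 h single-concentration screen were tested. IC50 is the mean of experiments run in technical triplicate.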

| IC50 ([1]; read-out: IC50) | IC50 [1] | SMILES | Activity [2] | Activity [3] | IC50 [4] |
| --- | --- | --- | --- | --- | --- |
| 72.8 µM |  | c1ccc(-c2nc(-c3c[nH]c4ccccc34)[nH]c2-c2ccccc2)cc1 | Non-Toxic |  |  |
|  | Not Active | COc1ccccc1-c1nc(-c2ccccc2)c(-c2ccccc2)[nH]1 | Non-Toxic |  |  |
| > 500 µM |  | c1ccc(-c2nc(C3CCCCC3)[nH]c2-c2ccccc2)cc1 | Non-Toxic |  |  |
|  | Not Active | Clc1cccc(-c2nc(-c3ccccc3)c(-c3ccccc3)[nH]2)c1 | Non-Toxic |  |  |
|  | Not Active | c1ccc(-c2nc(-c3ccc4ccccc4c3)[nH]c2-c2ccccc2)cc1 | Non-Toxic |  |  |
|  | Not Active | O=[N+]([O-])c1ccccc1-c1nc(-c2ccccc2)c(-c2ccccc2)[nH]1 | Non-Toxic |  |  |
| 294 µM |  | Brc1ccc(-c2nc(-c3ccccc3)[nH]c2-c2ccccc2)cc1 | Non-Toxic |  |  |
| 489 µM |  | Brc1ccc(-c2nc(-c3ccccc3)c(-c3ccccc3)[nH]2)cc1 | Non-Toxic |  |  |
|  | Not Active | Clc1ccc(-c2nc(-c3ccccc3)c(-c3ccccc3)[nH]2)cc1 | Non-Toxic |  |  |
| > 500 µM |  | Clc1ccc(-c2nc(-c3ccccc3)[nH]c2-c2ccccc2)cc1 | Non-Toxic |  |  |
| > 500 µM |  | Fc1ccccc1-c1nc(-c2ccccc2)c(-c2ccccc2)[nH]1 | Non-Toxic |  |  |
| 28.8 µM |  | Clc1ccc(-c2nc(-c3ccc(Br)cc3)[nH]c2-c2ccccc2)cc1 | Non-Toxic | <10% | 8 µM |
| 48.1 µM |  | COc1ccc(-c2nc(-c3ccccc3)c(-c3ccccc3)[nH]2)cc1 | Non-Toxic |  |  |
|  | Not Active | O=[N+]([O-])c1cccc(-c2nc(-c3ccccc3)c(-c3ccccc3)[nH]2)c1 | Non-Toxic |  |  |
|  | Not Active | Brc1ccc(-c2nc(-c3ccccc3)[nH]c2-c2ccc(Br)cc2)cc1 | Non-Toxic | <10% | 13 µM |
| 54.2 µM |  | Brc1ccc(-c2nc(-c3ccc(Br)cc3)c(-c3ccccc3)[nH]2)cc1 | Non-Toxic |  |  |
|  | Not Active | CCC(CC)c1nc(-c2ccccc2)c(-c2ccccc2)[nH]1 | Non-Toxic | <10% | 11 µM |
|  | Not Active | Fc1cccc(-c2nc(-c3ccccc3)c(-c3ccccc3)[nH]2)c1 | Non-Toxic |  |  |
| 20.3 µM |  | COc1ccc(-c2nc(-c3ccc(Br)cc3)c(-c3ccccc3)[nH]2)cc1 | Non-Toxic | <10% | 1.5 µM |
| > 500 µM |  | Fc1ccccc1-c1nc(-c2ccc(Cl)cc2)c(-c2ccccc2)[nH]1 | Non-Toxic |  |  |
| 39 µM |  | Clc1ccc(-c2nc(-c3ccc(Cl)cc3)c(-c3ccccc3)[nH]2)cc1 | Non-Toxic |  |  |
| 156 µM |  | Cc1ccc(-c2nc(-c3ccccc3)c(-c3ccccc3)[nH]2)cc1 | Non-Toxic |  |  |
| 20.5 µM |  | COc1ccc(-c2nc(-c3ccc(Cl)cc3)c(-c3ccccc3)[nH]2)cc1 | Non-Toxic | <10% | 11 µM |
| 28 µM |  | Fc1ccc(-c2nc(-c3ccc(Cl)cc3)c(-c3ccccc3)[nH]2)cc1 | Non-Toxic | <10% | 6.5 µM |
| > 500 µM |  | O=[N+]([O-])c1cccc(-c2nc(-c3ccc(Cl)cc3)c(-c3ccccc3)[nH]2)c1 | Non-Toxic |  |  |
| 16.9 µM |  | CCN(CC)CCCC(C)Nc1ccnc2cc(Cl)ccc12 (configuration not stated) [CHLOROQUINE] |  |  |  |
| 401 µM |  | c1ccc(-c2nc(-c3ccco3)[nH]c2-c2ccccc2)cc1 | Non-Toxic |  |  |
| > 500 µM |  | Cc1ccccc1-c1nc(-c2ccccc2)c(-c2ccccc2)[nH]1 | Non-Toxic |  |  |

Reference: ChEMBL document CHEMBL4699394, “Insights into structural and physicochemical properties required for beta-hematin inhibition of privileged triarylimidazoles” (RSC Med Chem, 2020)
